Source: ChEMBL document CHEMBL1145884, “Synthesis and biological activity of novel 1beta-methylcarbapenems with oxyiminopyrrolidinylamide moiety” (2003)
≈ marks a conversion by molar mass, not a printed value.

Tests used:
[1] = system: Escherichia coli; experiment: Compound was evaluated for its antibacterial activity against Escherichia coli CCARM 1117 MDR; assay type: functional
[2] = system: Escherichia coli; experiment: Compound was evaluated for its antibacterial activity against Escherichia coli CCARM 1108 MDR; assay type: functional
[3] = system: Klebsiella pneumoniae; experiment: Compound was evaluated for its antibacterial activity against Klebsiella pneumoniae 8 ESBL; assay type: functional
[4] = system: Staphylococcus aureus; experiment: Antibacterial activity against Staphylococcus aureus SG 511; assay type: functional
[5] = system: Salmonella typhimurium; experiment: Antibacterial activity against Salmonella Typhimurium; assay type: functional, Salmonella enterica subsp. enterica serovar Typhimurium; settings: Salmonella enterica
In short: (§1)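 MIC was determined by agar dilution on Mueller–Hinton medium.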

[6] = system: Escherichia coli; experiment: Compound was evaluated for its antibacterial activity against Escherichia coli CCARM 1114 MDR; assay type: functional
[7] = system: Klebsiella pneumoniae; experiment: Compound was evaluated for its antibacterial activity against Klebsiella pneumoniae 1 ESBL; assay type: functional
[8] = system: Klebsiella pneumoniae; experiment: Compound was evaluated for its antibacterial activity against Klebsiella pneumoniae 10 ESBL; assay type: functional
[9] = system: Shigella sonnei; experiment: Compound was evaluated for its antibacterial activity against Shigella sonnei ATCC 9290; assay type: functional
[10] = system: Escherichia coli; experiment: Compound was evaluated for its antibacterial activity against Escherichia coli CCARM 1111 MDR; assay type: functional
[11] = system: Salmonella enteritidis; experiment: Compound was evaluated for its antibacterial activity against […] enteritidis 3; assay type: functional, Salmonella enterica subsp. enterica serovar Enteritidis; settings: Salmonella enterica
[12] = system: Klebsiella pneumoniae; experiment: Compound was evaluated for its antibacterial activity against Klebsiella pneumoniae 5 ESBL; assay type: functional
[13] = system: Pseudomonas aeruginosa; experiment: Compound was evaluated for its antibacterial activity against Pseudomonas aeruginosa 3 MDR; assay type: functional
[14] = system: Pseudomonas aeruginosa; experiment: Compound was evaluated for its antibacterial activity against Pseudomonas aeruginosa 2 MDR; assay type: functional
[15] = system: Escherichia coli; experiment: Compound was evaluated for its antibacterial activity against Escherichia coli CCARM 1110 MDR; assay type: functional
[16] = system: Pseudomonas aeruginosa; experiment: Antibacterial activity against Pseudomonas aeruginosa 1771M; assay type: functional; in short: as §1
[17] = system: Klebsiella pneumoniae; experiment: Compound was evaluated for its antibacterial activity against Klebsiella pneumoniae 6 ESBL; assay type: functional
[18] = system: Escherichia coli; experiment: Compound was evaluated for its antibacterial activity against Escherichia coli CCARM 1109 MDR; assay type: functional
[19] = system: Salmonella typhimurium; experiment: Compound was evaluated for its antibacterial activity against Salmonella Typhimurium 1; assay type: functional, Salmonella enterica subsp. enterica serovar Typhimurium; settings: Salmonella enterica
[20] = system: Streptococcus pyogenes; experiment: Antibacterial activity against Streptococcus pyogenes 308A; assay type: functional
[21] = system: Klebsiella pneumoniae; experiment: Compound was evaluated for its antibacterial activity against Klebsiella pneumoniae 2 ESBL; assay type: functional
[22] = system: Salmonella enteritidis; experiment: Compound was evaluated for its antibacterial activity against […] enteritidis 2; assay type: functional, Salmonella enterica subsp. enterica serovar Enteritidis; settings: Salmonella enterica
[23] = system: Escherichia coli; experiment: Compound was evaluated for its antibacterial activity against Escherichia coli DC 0; assay type: functional
[24] = system: Klebsiella oxytoca; experiment: Compound was evaluated for its antibacterial activity against Klebsiella oxytoca 1082E; assay type: functional
[25] = system: Pseudomonas aeruginosa; experiment: Antibacterial activity against Pseudomonas aeruginosa 9027; assay type: functional; in short: as §1
[26] = Compound was evaluated for its relative half life of hydrolysis to meropenem by partially purified porcine renal dihydropeptidase-I (DHP-I); assay type: functional; settings: Sus scrofa
[27] = system: Pseudomonas aeruginosa; experiment: Compound was evaluated for its antibacterial activity against Pseudomonas aeruginosa 1 MDR; assay type: functional
[28] = system: Enterobacter cloacae; experiment: Antibacterial activity against Enterobacter cloacae 1321E; assay type: functional; in short: as §1
[29] = system: Escherichia coli; experiment: Antibacterial activity against Escherichia coli 1507E; assay type: functional; in short: as §1
[30] = system: Klebsiella aerogenes; experiment: Antibacterial activity against Klebsiella aerogenes 1522E; assay type: functional; in short: as §1
[31] = system: Escherichia coli; experiment: Compound was evaluated for its antibacterial activity against Escherichia coli 0157:H7; assay type: functional
[32] = system: Staphylococcus aureus; experiment: Antibacterial activity against Staphylococcus aureus 285; assay type: functional
[33] = system: Escherichia coli; experiment: Antibacterial activity against Escherichia coli 078; assay type: functional; in short: as §1
[34] = system: Escherichia coli; experiment: Compound was evaluated for its antibacterial activity against Escherichia coli ATCC 25922; assay type: functional
[35] = system: Pseudomonas aeruginosa; experiment: Antibacterial activity against Pseudomonas aeruginosa 1592E
[36] = system: Escherichia coli; experiment: Compound was evaluated for its antibacterial activity against Escherichia coli CCARM 1112 MDR; assay type: functional
[37] = system: Salmonella enteritidis; experiment: Compound was evaluated for its antibacterial activity against […] enteritidis; assay type: functional, Salmonella enterica subsp. enterica serovar Enteritidis; settings: Salmonella enterica
[38] = system: Enterobacter cloacae; experiment: Compound was evaluated for its antibacterial activity against Enterobacter cloacae P99; assay type: functional
[39] = system: Salmonella enteritidis; experiment: Compound was evaluated for its antibacterial activity against […] enteritidis 1; assay type: functional, Salmonella enterica subsp. enterica serovar Enteritidis; settings: Salmonella enterica
[40] = system: Salmonella typhimurium; experiment: Compound was evaluated for its antibacterial activity against Salmonella Typhimurium; assay type: functional, Salmonella enterica subsp. enterica serovar Typhimurium; settings: Salmonella enterica
[41] = system: Escherichia coli; experiment: Compound was evaluated for its antibacterial activity against Escherichia coli CCARM 1116 MDR; assay type: functional
[42] = system: Escherichia coli; experiment: Compound was evaluated for its antibacterial activity against Escherichia coli CCARM 1113 MDR; assay type: functional
[43] = system: Klebsiella pneumoniae; experiment: Compound was evaluated for its antibacterial activity against Klebsiella pneumoniae 9 ESBL; assay type: functional
[44] = system: Klebsiella pneumoniae; experiment: Compound was evaluated for its antibacterial activity against Klebsiella pneumoniae 7 ESBL; assay type: functional
[45] = system: Pseudomonas aeruginosa; experiment: Compound was evaluated for its antibacterial activity against Pseudomonas aeruginosa ATCC 27853; assay type: functional
[46] = system: Escherichia coli; experiment: Compound was evaluated for its antibacterial activity against Escherichia coli CCARM 1115 MDR; assay type: functional
[47] = system: Klebsiella pneumoniae; experiment: Compound was evaluated for its antibacterial activity against Klebsiella pneumoniae 4 ESBL; assay type: functional
[48] = system: Salmonella typhimurium; experiment: Compound was evaluated for its antibacterial activity against Salmonella Typhimurium 2; assay type: functional, Salmonella enterica subsp. enterica serovar Typhimurium; settings: Salmonella enterica
[49] = system: Shigella flexneri; experiment: Compound was evaluated for its antibacterial activity against Shigella flexneri ATCC 9199; assay type: functional
[50] = system: Escherichia coli; experiment: Compound was evaluated for its antibacterial activity against Escherichia coli DC 2; assay type: functional
[51] = system: Escherichia coli; experiment: Compound was evaluated for its antibacterial activity against Escherichia coli TEM; assay type: functional
[52] = system: Staphylococcus aureus; experiment: Antibacterial activity against Staphylococcus aureus 503; assay type: functional
[53] = system: Klebsiella pneumoniae; experiment: Compound was evaluated for its antibacterial activity against Klebsiella pneumoniae 3 ESBL; assay type: functional

Compound: C[C@@H](O)[C@H]1C(=O)N2C(C(=O)O)=C(S[C@@H]3CN[C@H](C(=O)N4CC/C(=N/O)C4)C3)[C@H](C)[C@H]12
- MIC [1]: 0.03 mg/L (≈ 0.0684 µM)
- MIC [2]: 0.03 mg/L (≈ 0.0684 µM)
- MIC [3]: 0.25 mg/L (≈ 0.57 µM)
- MIC [4]: 0.195 mg/L (≈ 0.445 µM)
- MIC [5]: 0.025 mg/L (≈ 0.057 µM)
- MIC [6]: 0.13 mg/L (≈ 0.296 µM)
- MIC [7]: 0.03 mg/L (≈ 0.0684 µM)
- MIC [8]: 0.016 mg/L (≈ 0.0365 µM)
- MIC [9]: 0.016 mg/L (≈ 0.0365 µM)
- MIC [10]: 0.016 mg/L (≈ 0.0365 µM)
- MIC [11]: 0.016 mg/L (≈ 0.0365 µM)
- MIC [12]: 0.016 mg/L (≈ 0.0365 µM)
- MIC [13]: 8 mg/L (≈ 18.2 µM)
- MIC [14]: 8 mg/L (≈ 18.2 µM)
- MIC [15]: 0.06 mg/L (≈ 0.137 µM)
- MIC [16]: 0.195 mg/L (≈ 0.445 µM)
- MIC [17]: 0.03 mg/L (≈ 0.0684 µM)
- MIC [18]: 0.06 mg/L (≈ 0.137 µM)
- MIC [19]: 0.016 mg/L (≈ 0.0365 µM)
- MIC [20]: 0.013 mg/L (≈ 0.0296 µM)
- MIC [21]: 0.03 mg/L (≈ 0.0684 µM)
- MIC [22]: ≤ 0.008 mg/L
- MIC [23]: 0.03 mg/L (≈ 0.0684 µM)
- MIC [24]: 0.13 mg/L (≈ 0.296 µM)
- MIC [25]: 0.391 mg/L (≈ 0.892 µM)
- relative t1/2 (DHP-I hydrolysis vs meropenem) [26]: 1.03
- MIC [27]: 1 mg/L (≈ 2.28 µM)
- MIC [28]: 0.013 mg/L (≈ 0.0296 µM)
- MIC [29]: 0.025 mg/L (≈ 0.057 µM)
- MIC [30]: 0.025 mg/L (≈ 0.057 µM)
- MIC [31]: 0.016 mg/L (≈ 0.0365 µM)
- MIC [32]: 0.195 mg/L (≈ 0.445 µM)
- MIC [33]: 0.025 mg/L (≈ 0.057 µM)
- MIC [34]: 0.016 mg/L (≈ 0.0365 µM)
- MIC [35]: 0.391 mg/L (≈ 0.892 µM)
- MIC [36]: 0.016 mg/L (≈ 0.0365 µM)
- MIC [37]: 0.016 mg/L (≈ 0.0365 µM)
- MIC [38]: 0.13 mg/L (≈ 0.296 µM)
- MIC [39]: 0.016 mg/L (≈ 0.0365 µM)
- MIC [40]: 0.03 mg/L (≈ 0.0684 µM)
- MIC [41]: 0.016 mg/L (≈ 0.0365 µM)
- MIC [42]: 0.06 mg/L (≈ 0.137 µM)
- MIC [43]: 0.03 mg/L (≈ 0.0684 µM)
- MIC [44]: 0.06 mg/L (≈ 0.137 µM)
- MIC [45]: 1 mg/L (≈ 2.28 µM)
- MIC [46]: 0.03 mg/L (≈ 0.0684 µM)
- MIC [47]: 0.03 mg/L (≈ 0.0684 µM)
- MIC [48]: 0.03 mg/L (≈ 0.0684 µM)
- MIC [49]: 0.016 mg/L (≈ 0.0365 µM)
- MIC [50]: 0.016 mg/L (≈ 0.0365 µM)
- MIC [51]: 0.016 mg/L (≈ 0.0365 µM)
- MIC [52]: 0.098 mg/L (≈ 0.223 µM)
- MIC [53]: 0.13 mg/L (≈ 0.296 µM)
